Screens (PubChem BioAssay)
HIF act – HIF pathway transcriptional activation; U2OS HRE-luciferase reporter, luminescence; normalized: DMSO 0%, desferrioxamine 100%; activation, % at 7.5 µM (by protocol); actives 0.32% (n = 300,000);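 active = mean activation of at least 10% of the iron chelator positive control signal, with at least half of replicates also reaching 10%; inconclusive = mean and replicate majority disagree about reaching 10%; inactive = mean and most replicates under 10%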
ABCB6 inh 2 – human ABCB6 transporter inhibition | K562-ABCB6 porphyrin accumulation, flow cytometry, 1 h; hits give low values | AID 602162 | actives 0.19% (n = 360,000) | Q9NP58 | fluorescence ratio to DMSO, % at 10 µM;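 active = fluorescence ratio to DMSO below 75%, the collection mean minus 3 SD; inconclusive = too few cells collected in the well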;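 also: signal is porphyrin accumulated inside mitochondria; lower ratio means ABCB6 inhibition with less porphyrin fluorescence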
FXN GAA850 act – frataxin GAA850 promoter activation; actives 0.56% (n = 360,000); AID 540364; activation, % at 6 µM; HEK293 lucGAA850 FXN promoter luciferase reporter, 24 h; percent of 10 µM SAHA response;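 active = activation above the average of all compounds screened plus 3 SD, cutoff fixed separately per campaign, cut at about 7.5% in these data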
SR-BI uptake up – enhances SR-BI lipid uptake from DiI-HDL; CHO ldlA[mSR-BI] cells, DiI-HDL uptake fluorescence, 3 h; 100 = double the neutral-control signal; activation, % at 12.5 µM; actives 0.096% (n = 320,000);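 active = mean replicate activation of at least 60% and every replicate at or above 60%; inconclusive = mean or all-replicate condition met, but not both; inactive = mean below 60% and not all replicates reaching 60%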
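Test system: SR-BI-overexpressing, LDLR-lacking CHO cells; Also added: labelled HDL, 10 µg/mL; Measured by: bottom-read cell fluorescence after medium removal, ex 550/em 595 nm; Timing: 3 h uptake period with compound, 37 °C; Buffer or medium: F12, 0.5% BSA, 25 mM HEPES; Doses: single compound concentration, delivered by pin transfer.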
AHR activator – activators of human aryl hydrocarbon receptor; actives 2.5% (n = 320,000); P35869; activation, % at 5 µM; AHR-responsive luciferase reporter cells, luminescence; AID 2796; in the data active = activation above about 47%
SR-BI DiI inh – mouse SR-BI HDL lipid transfer inhibition | inhibition, % at 12.5 µM | actives 0.96% (n = 320,000) | ldlA[mSR-BI] CHO cells, DiI-HDL uptake fluorescence, 3 h;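 active = mean replicate inhibition of at least 70% and a set share of replicates each scoring 70 or more; inconclusive = meets just one of the two criteria; inactive = fails both criteria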
Of the large screens only hits and unclear results are named; the others gave an inactive call. Most compounds without a hit are left out; they make up all but 3.9% or so of the library.

CCCCCNC(=O)c1ccc(NC(=O)CC2SC(N3CCCC3)=NC2=O)cc1 (configuration not stated)	none (no result: HIF act, SR-BI uptake up, AHR activator, SR-BI DiI inh)
Cn1c(O)c(C2=c3ccccc3=NC2=O)[nH]c1=S	AHR activator 60.8
O=C(N/N=C/c1ccc2c(c1)OCO2)/C(=C/c1ccc2c(c1)OCO2)NC(=O)c1ccccc1	none
O=C(Nc1nc(-c2cccc3ccccc23)cs1)c1cnccn1	AHR activator 49.3
Nc1ncnc2c1ncn2[C@@H]1O[C@H](CNS(=O)(=O)c2cc(S(=O)(=O)c3ccccc3)cs2)[C@@H](O)[C@H]1O	SR-BI uptake up 130 (no result: HIF act, AHR activator)
C/C(=N/NC(=O)c1ccc(Br)o1)c1ccncc1	AHR activator 50
Nc1ccc2oc(-c3cc(Br)ccc3Cl)nc2c1	AHR activator 49
COc1cccc2cc(-c3ccccc3)c(=O)oc12	none
CC(=O)Nc1ccc(S(=O)(=O)N(C)c2ccccc2)cc1	none
C/C(=N\Nc1nc(-c2ccccc2O)nc2ccccc12)c1ccccc1	AHR activator 53
CC1=NN(C(N)=S)C(=O)C1N=Nc1cccc2ccccc12 (configuration not stated)	AHR activator 92.7 (no result: ABCB6 inh 2, FXN GAA850 act, SR-BI uptake up, SR-BI DiI inh)
COCCCNc1c2c3c(cccc3[nH]c1=O)C(=O)c1ccccc1-2	AHR activator 70 (no result: HIF act)
COc1ccc(C2CC3(CC(C)(C)NC(=O)N3)Oc3cc(O)ccc32)cc1 (configuration not stated)	none
O=C(CSc1ccc2nnc(-c3ccccn3)n2n1)Nc1ccc2c(c1)OCO2	AHR activator 53
N/C(=N\OC(=O)COc1ccc(Br)cc1)c1cccc([N+](=O)[O-])c1	none
N#Cc1c(Nc2ccccc2)sc(C(=O)c2ccc(F)cc2)c1N	none
Cc1cc2oc(=O)cc(-c3ccccc3)c2c(C)c1-c1ccc(C#N)cc1	SR-BI DiI inh 82 (no result: HIF act, AHR activator)
CC1(Cc2ccc(OC(F)(F)F)cc2)C(=O)Nc2ccc(S(=O)(=O)NC3CCCCC3)cc21 (configuration not stated)	none (no result: HIF act, SR-BI uptake up, AHR activator, SR-BI DiI inh)
Cc1cc(OCCCC(=O)NNC(=O)c2ccncc2)ccc1Cl	none
Cc1cc(C)c(C)c(S(=O)(=O)NCc2cccnc2)c1C	none
COc1ccc(C2C(=O)c3ccccc3C2=Nc2ccc(Br)cc2)cc1 (configuration not stated)	SR-BI DiI inh 94.1
Oc1cccc2ccc(/C=C/c3ccccc3Br)nc12	none
COc1ccccc1NCc1cc(=O)oc2c(C)c(O)ccc12	SR-BI DiI inh 73
Cc1ccc(C(C)C)c(OCc2ccc(C(=O)N/N=C/c3ccc(O)c(O)c3)cc2)c1	SR-BI DiI inh 81.6
COCCN=c1scc(-c2ccccc2)n1/N=C/c1c[nH]c2ccccc12	AHR activator 55, SR-BI DiI inh 83
CN(NC(=O)c1ccc(Cl)cc1)c1ncc(C(F)(F)F)cc1Cl	none (no result: HIF act)
Oc1ccc(Cl)cc1/C=C/c1ccc2cccc(O)c2n1	SR-BI DiI inh 74 (no result: AHR activator)
COC(=O)c1sccc1NC(=O)c1ccc(C)o1	none
CCOc1ccccc1Nc1nc(-c2cccnc2)cs1	none (no result: AHR activator)
Cc1ccc(CNc2ccc3c(c2)nc(C)n3C)cc1	HIF act inconclusive, AHR activator 56.8
O=C(Nc1ccc(Cl)cc1)Nc1ccc(N2CCCC2)c(S(=O)(=O)Nc2ccccc2Cl)c1	SR-BI DiI inh 101.8
COc1ccc(C(=O)N=c2sc3c(C)ccc(OC)c3n2C)cc1	AHR activator 56, SR-BI DiI inh 77
COc1ccc(CNC(=S)N2CCN(Cc3ccccc3)CC2)cc1	none
COc1cc(NC(=O)c2cc3ccccc3cc2O)c(OC)cc1Cl	AHR activator 52.4
Cc1ccc(N=Nc2c(C)[nH]n(C(N)=S)c2=O)cc1	AHR activator 50.6
CSc1ncccc1C(=O)Nc1nnc(C2CC2)s1	AHR activator 61
CC(C)n1cc(/C=C2/NC(=O)NC2=O)c2ccccc21	AHR activator 74.4
CC(NC(=O)c1cc2c(s1)CS(=O)(=O)C2)c1ccccc1 (configuration not stated)	HIF act 124.9
COc1ccc(-c2cc(C(F)F)n3ncc(C(=O)NCC4CCCO4)c3n2)cc1 (configuration not stated)	none
COC(=O)c1ccc(CNC(=O)COC(=O)CCC(=O)c2ccc(F)cc2)cc1	none (no result: HIF act)
COc1cc2c(cc1OC)/C(=C/C(=O)c1cccc([N+](=O)[O-])c1)NCC2	AHR activator 79.0
Cc1cc(C)c(C(N)=O)c(Nc2cccc3ccccc23)n1	AHR activator 52
COc1ccc(NC(=O)c2cc(-c3ccco3)nc3ccccc23)cn1	AHR activator 71 (no result: HIF act)
CCCCCCCCN1C(=O)[C@H](CC(=O)NCCCC)C[C@@]2(C(=O)OC)CCCCC=C12	none (no result: HIF act, FXN GAA850 act, SR-BI uptake up, AHR activator, SR-BI DiI inh)
O=C(/C=C/Sc1ccccc1)c1ccccc1	none
O=c1c2ccc(Cl)cc2[nH]c(=S)n1Cc1cccnc1	none
CC(C)N(C)Cc1nnnn1CC(=O)N(C)Cc1ccc(F)cc1	AHR activator 49
CCCn1c(=O)[nH]c(=O)c2c1nc(-c1ccc(C#N)cc1)n2CCOC	none
O=C(NCCNCCO)c1c(O)c2cccc3c2n(c1=O)CCC3	AHR activator 58.1
COc1ccc(C)cc1S(=O)(=O)NCC(c1cccnc1)N1CCc2ccccc2C1 (configuration not stated)	none
O=C(Nc1cc2nn(-c3ccccc3)nc2cc1Cl)c1ccco1	AHR activator 47 (no result: SR-BI uptake up, SR-BI DiI inh)
COCCCNC1=C(Cl)C(=O)c2ccccc2C1=O	none
CC(=O)Nc1cc2nn(-c3ccccc3)nc2cc1Cl	AHR activator 57
Cc1ccc(S(=O)(=O)Nc2nc3ccccc3nc2N2CCOCC2)cc1	none (no result: HIF act)
Cc1cc(NC(=O)CSc2nc3ccccc3n2CCC#N)no1	none
CCCCN(CCCC)C(=S)N/N=C/c1c(C)[nH]n(-c2ccccc2)c1=O	none
Cc1nc2nc(-c3ccco3)nn2c(C)c1Cl	HIF act inconclusive
Fc1cccc(/C=N/NC(=S)Nc2ccccc2Cl)c1	AHR activator 76.1
C=CCn1c(=O)c(C(=O)Nc2ccccc2O)c(O)c2ccccc21	AHR activator 63
c1ccc(-c2nc3ccccn3c2NCc2ccc3c(c2)OCO3)cc1	AHR activator 69.7
Cc1cc(NC(=O)CCC(=O)N(Cc2ccco2)C(C)(C)C(=O)NC2CCCCC2)no1	none
C[C@H](CO)N1C[C@H](C)[C@@H](CN(C)S(=O)(=O)c2ccc3c(c2)OCCCO3)OCc2cnnn2CCCC1=O	none (no result: HIF act, SR-BI uptake up, AHR activator, SR-BI DiI inh)
C#CCn1cc(/C=C2\NC(=O)NC2=O)c2ccccc21	AHR activator 76.8
Cc1[nH]n(-c2ccccc2)c(=O)c1/C=N/Nc1nncc(-c2ccccc2)n1	AHR activator 53.0, SR-BI DiI inh 91.2
C=CCn1c(SCC(=O)Nc2ccccc2C)nc2sc(C)c(C)c2c1=O	ABCB6 inh 2 73
Cc1cc(C)nc(Nc2nc(C)c3cc4c(cc3n2)OCO4)n1	AHR activator 49
COc1cccc(NC(=O)CN(C)C(=O)c2cc(-c3ccc(C)o3)nc3ccccc23)c1	none (no result: HIF act)
CSc1ccccc1OCc1cc(C(=O)NC(C)Cc2cccc(C)n2)no1 (configuration not stated)	AHR activator 52.6
